The labels stand for the following.
B1: tRNA (parent)
chain: GUUCCGUUGGCGUAAUGGUAACGCGUCUCCCUCCUAAGGAGAAGACUGCGGGUUCGAGUCCCGUACGGAACG

This sample holds only a part of the variants without activity. Some results are limits rather than exact numbers.

In the RNAGym collection of RNA variant scans (doi:10.1126/science.aae0568) one finds yeast fitness data, which are given here for 167 variants.

In this data set the parent is B1. As to the kind of experiment: yeast fitness relative to wild type (ratio to wild type); higher = fitter; tRNA-Arg(CCU), competitive growth, 37 C, YPD. Summed up:
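Genotype frequency changes were the basis for Darwinian fitness relative to wild type. The frequencies came from 100-nucleotide paired-end sequencing of gene amplicons from the start population and each end population of pooled yeast strains with tRNA-Arg(CCU) gene variants at the native locus. Competition ran in YPD at 37°C for 24 hours in six replicates, genotypes needed ≥ 100 starting reads, and estimates < 0.5 were set to 0.5.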
Consider G9A C30U G44A A65U, for which the yeast fitness came to 0.578.

Consider G9A C24U G25C C30G G50C G56A C66U, for which the yeast fitness is ≤ 0.5.

As for G9A G10A C60U A69C, the yeast fitness is 0.618.

G9A C49U A69C: the yeast fitness stood at 0.85.

As to G9A C33U C49G, the yeast fitness is ≤ 0.5.

For G9A C31U C60U C62U, the yeast fitness was ≤ 0.5.

With G9A C60G G67A, the yeast fitness was ≤ 0.5.

For G9A G12C C31A C33G A45G G67U, the yeast fitness is ≤ 0.5.

For the variant G9A G10A C46G, the yeast fitness is ≤ 0.5.

Regarding G9A G10C U19A, the yeast fitness was ≤ 0.5.

As for G9A C29U A43G G68U, the yeast fitness worked out at 0.527.

As for G9A C24U G58C G67C, the yeast fitness is ≤ 0.5.

G9A G12C G17A C22G C30U C34G U59G A70U: the yeast fitness is ≤ 0.5.

For the variant G9A G10A C31G G52A C60U, the yeast fitness is ≤ 0.5.

For G9A C31U A57C U64A G68A, the yeast fitness is ≤ 0.5.

In the case of G9A G12C G17A C22G C30U C34G, the yeast fitness is ≤ 0.5.

Turning to G9A C27G A40G, the yeast fitness amounted to 0.53.

As to G9A C27G A43G C66G, the yeast fitness came to 0.717.

As for G9A C34U C46A C61A C62U, the yeast fitness was ≤ 0.5.

Turning to G9A C33U G56A G67A, the yeast fitness was ≤ 0.5.

Regarding G9A C31U A43U, the yeast fitness was determined as 0.697.

On to G9A C24U G38C G56C, for which the yeast fitness is ≤ 0.5.

As to G9A G12C U13A G25A C30G C66A, the yeast fitness was ≤ 0.5.

Regarding G9A G12C U13A G25A C30G C66U, the yeast fitness was ≤ 0.5.

As for G9A C27U C46G, the yeast fitness amounted to 0.708.

Turning to G9A C31A C46A A57G, the yeast fitness is ≤ 0.5.

On to G9A C34G C55U G63A, for which the yeast fitness is ≤ 0.5.

For G9A C31U C60G C61U G63A, the yeast fitness was ≤ 0.5.

Turning to G9A C29G C66U, the yeast fitness was ≤ 0.5.

For G9A C30U C34G A40C C49G G68C, the yeast fitness is ≤ 0.5.

G9A C27U A43G: the yeast fitness amounted to 0.588.

Take G9A C29U U32A A43U C61G A65C C66G: the yeast fitness is ≤ 0.5.

As to G9A G12A C27G, the yeast fitness is ≤ 0.5.

Take G9A C30A G38A A42C C61U: the yeast fitness was ≤ 0.5.

G9A C30U C49U U64A: the yeast fitness is ≤ 0.5.

G9A C66G G68C: the yeast fitness was 0.571.

For G9A C31A A65C, the yeast fitness worked out at 0.871.

Consider G9A C31A A65U, for which the yeast fitness is ≤ 0.5.

G9A C49U A65U: the yeast fitness came to 0.651.

On to G9A G17C C49G, for which the yeast fitness is ≤ 0.5.

For the variant G9A C61G, the yeast fitness stood at 0.705.

Take G9A C46U: the yeast fitness was determined as 0.943.

In the case of G9A G12C, the yeast fitness stood at 0.943.

For the variant G9A G12A, the yeast fitness was 0.927.

On to G9A G12U A14U C34A A65C, for which the yeast fitness was ≤ 0.5.

Turning to G9A C31U A70C, the yeast fitness came to 0.766.

Take G9A G10C C11U U16G G41A G48A A65U: the yeast fitness was ≤ 0.5.

For G9A G17U U35A G52A U59C C66A G67A, the yeast fitness is ≤ 0.5.

For G9A C31G G56C, the yeast fitness was determined as 0.753.

For G9A C24U C30G C34A C49G, the yeast fitness is ≤ 0.5.

Take G9A G12A C22G A43G C46G C66U: the yeast fitness is ≤ 0.5.

As for G9A C55U, the yeast fitness came to 0.65.

Regarding G9A C55A, the yeast fitness turned out to be 0.707.

Turning to G9A C55G, the yeast fitness came to 0.549.

As to G9A C31U C55U, the yeast fitness worked out at 0.694.

As for G9A C30G A43C, the yeast fitness was ≤ 0.5.

Consider G9A G10A, for which the yeast fitness amounted to 0.577.

Consider G9A C29G C30G C46G, for which the yeast fitness is ≤ 0.5.

Consider G9A C29U C46U, for which the yeast fitness was determined as 0.626.

Consider G9A G12C U13A G25A C30G, for which the yeast fitness is ≤ 0.5.

Regarding G9A G12U A14U U32G U53A, the yeast fitness was ≤ 0.5.

Take G9A C60U: the yeast fitness was determined as 0.742.

As for G9A C34G A65U, the yeast fitness is ≤ 0.5.

With G9A C31A G56A G67A, the yeast fitness is ≤ 0.5.

As to G9A C60G A70U, the yeast fitness amounted to 0.584.

Take G9A C24U A40U A57U: the yeast fitness was 0.514.

Take G9A C60U U64G: the yeast fitness amounted to 0.696.

Turning to G9A G10A C11U, the yeast fitness is 0.668.

With G9A G10A C31G G44A, the yeast fitness was ≤ 0.5.

Turning to G9A C27G C34A C46G C55A G63A, the yeast fitness was ≤ 0.5.

G9A C27A C49U C60U C62A A65G: the yeast fitness was ≤ 0.5.

For the variant G9A C55U A70G, the yeast fitness was determined as 0.536.

As for G9A C55U A70U, the yeast fitness is 0.623.

As to G9A C29A C34A G67C, the yeast fitness is ≤ 0.5.

For the variant G9A C33U A36U, the yeast fitness was 0.536.

Turning to G9A C30A A57C A70U, the yeast fitness was ≤ 0.5.

G9A C33A C46A G56C: the yeast fitness is ≤ 0.5.

As for G9A G12U A14U C27G G39A G67A, the yeast fitness was ≤ 0.5.

As to G9A C46A C61A, the yeast fitness was found to be 0.53.

For the variant G9A C27G C31U C46G G51C, the yeast fitness is 0.594.

Take G9A C29A: the yeast fitness was determined as 0.735.

Turning to G9A C29G, the yeast fitness was determined as 0.555.

As for G9A G18C, the yeast fitness came to 0.643.

Turning to G9A G10C C11U U16G G41A, the yeast fitness turned out to be 0.597.

Take G9A C30G U32C G41A A57U: the yeast fitness was ≤ 0.5.

For G9A C66U, the yeast fitness came to 0.898.

As to G9A C33G A42C C49U C55G, the yeast fitness came out at 0.729.

In the case of G9A C34U U59C A65C A69G, the yeast fitness was ≤ 0.5.

For the variant G9A C46U C66U, the yeast fitness is 1.04.

As for G9A C29A G48A, the yeast fitness was ≤ 0.5.

Regarding G9A G10A C34U C66U, the yeast fitness was ≤ 0.5.

Regarding G9A C24U U53A C66U, the yeast fitness stood at 0.529.

With G9A C34U C46A C62U C66U, the yeast fitness was ≤ 0.5.

Regarding G9A C29G A57G, the yeast fitness was ≤ 0.5.

In the case of G9A C30U G52A, the yeast fitness was ≤ 0.5.

Consider G9A C31A C33A, for which the yeast fitness was ≤ 0.5.

Turning to G9A C29A C34A, the yeast fitness amounted to 0.576.

With G9A C29U C31U A42U, the yeast fitness worked out at 0.615.

With G9A G10A G25A C31G G52A C61U, the yeast fitness is ≤ 0.5.

With G9A C46G C61A, the yeast fitness is ≤ 0.5.

Take G9A C24U G38A G48C: the yeast fitness is ≤ 0.5.

As for G9A C29U C55U, the yeast fitness amounted to 0.535.

With G9A G10C G25C C33U, the yeast fitness was ≤ 0.5.

Regarding G9A G12A C30G U32C G50A, the yeast fitness came to 0.554.

Take G9A C27G A40G G68A: the yeast fitness was ≤ 0.5.

In the case of G9A C49U, the yeast fitness turned out to be 0.845.

Turning to G9A G17C A20U U54A C61U, the yeast fitness was ≤ 0.5.

For the variant G9A C34U A36G C49G C62A A65C, the yeast fitness is ≤ 0.5.

In the case of G9A G10A C31G, the yeast fitness is ≤ 0.5.

In the case of G9A C30U C33A A36U A43U, the yeast fitness was ≤ 0.5.

Take G9A C29G A45U C46G G48A G56C: the yeast fitness was ≤ 0.5.

With G9A C31A G50C, the yeast fitness is 0.604.

Consider G9A C30G G58C, for which the yeast fitness is ≤ 0.5.

G9A C30U G68C: the yeast fitness was ≤ 0.5.

Regarding G9A C46G C49U A69C, the yeast fitness was 0.709.

With G9A C27U G56A G67A, the yeast fitness is ≤ 0.5.

In the case of G9A C30A A45C C49A, the yeast fitness worked out at 0.651.

For G9A G17C, the yeast fitness amounted to 0.668.

With G9A C34U G44C A45C C66A, the yeast fitness came out at 0.578.

In the case of G9A C34U G44C A45C C66G, the yeast fitness was ≤ 0.5.

Take G9A G10C C11U U16G G41A A70G: the yeast fitness is ≤ 0.5.

As to G9A G18A G25C C30U, the yeast fitness was ≤ 0.5.

Regarding G9A C31G C49G G51C, the yeast fitness was ≤ 0.5.

As for G9A C30A A42C G68A, the yeast fitness is ≤ 0.5.

Regarding G9A C49U G68A, the yeast fitness turned out to be 0.668.

As for G9A C49U G68C, the yeast fitness stood at 0.657.

Take G9A C30U C33A A36U C49U: the yeast fitness was ≤ 0.5.

In the case of G9A C31U A40C, the yeast fitness was found to be 1.04.

As for G9A C27U A45C, the yeast fitness is 0.904.

As to G9A G12U A14U C31G A69U, the yeast fitness was ≤ 0.5.

G9A C46U G67C: the yeast fitness came out at 0.633.

Turning to G9A G18C G39C A69U, the yeast fitness was ≤ 0.5.

Take G9A G18A C24U A57C: the yeast fitness is ≤ 0.5.

Turning to G9A G17C G56C, the yeast fitness amounted to 0.589.

As to G9A C34G C61U C66U, the yeast fitness was ≤ 0.5.

For G9A C55G A65C, the yeast fitness is ≤ 0.5.

With G9A G12A C29G A65U, the yeast fitness is ≤ 0.5.

Turning to G9A C34G, the yeast fitness worked out at 0.588.

G9A G12C A14C G50C: the yeast fitness is 0.594.

Consider G9A G12C G17A C22G C30U C34G U59G, for which the yeast fitness was ≤ 0.5.

Consider G9A C31A G41C A69C, for which the yeast fitness was ≤ 0.5.

For G9A C62A, the yeast fitness is 0.842.

Regarding G9A C29A G50A, the yeast fitness was 0.62.

G9A C29A C31A A40C G44A U59A: the yeast fitness is ≤ 0.5.

G9A C24U U32A: the yeast fitness came to 0.564.

With G9A G12C C22U, the yeast fitness came out at 0.591.

In the case of G9A G12U A14U, the yeast fitness was ≤ 0.5.

In the case of G9A G12C C31A C33G A45G, the yeast fitness is 0.611.

Regarding G9A C34U C49A G52A, the yeast fitness was ≤ 0.5.

Take G9A G18A C27U A42U: the yeast fitness worked out at 0.652.

On to G9A G17C G52A C55A, for which the yeast fitness is ≤ 0.5.

In the case of G9A G10A C31G A65U, the yeast fitness is ≤ 0.5.

As for G9A C31U, the yeast fitness is 0.982.

G9A C31A: the yeast fitness came out at 0.862.

Regarding G9A G12C C31A C33G A45G C66U G68C, the yeast fitness is ≤ 0.5.

G9A C24G U28C A57C: the yeast fitness was ≤ 0.5.

With G9A C30G A70U, the yeast fitness worked out at 0.57.

G9A C31G G56C C66A: the yeast fitness is ≤ 0.5.

Turning to G9A G10C C60U U64G, the yeast fitness is ≤ 0.5.

For the variant G9A G17C C29G C49G, the yeast fitness was ≤ 0.5.

For the variant G9A C24U U32G A65C C66G, the yeast fitness is ≤ 0.5.

Turning to G9A G10C A20G G25C C33U, the yeast fitness was ≤ 0.5.

Take G9A C27G C34A C46G: the yeast fitness is ≤ 0.5.

Regarding G9A C27G C33G C55G A57C, the yeast fitness is ≤ 0.5.

Regarding G9A G10A A21G A57G C66U, the yeast fitness is ≤ 0.5.

As for G9A C33G C49A A69U, the yeast fitness is ≤ 0.5.

With G9A G12C A14C G23A G50C, the yeast fitness is 0.56.
